Experiments:
Format in all cases: functional
HCC 2998 = test: Growth inhibition of human HCC 2998 cells assessed as cell growth at 0.01 uM incubated for 48 hrs by sulforhodamine B assay relative to control; settings: read-out: Activity
Method in brief: (§1)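 NCI Developmental Therapeutics Program NCI60 panel. Compounds that were active in the 10 µM one-dose screen went on to dose–response testing. Growth at each concentration is expressed relative to untreated control (100%). GI50 (concentration giving 50% of maximal inhibition of proliferation) and TGI (concentration giving total growth inhibition) were derived from the curves.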

HCT-15 [1] = test: Growth inhibition of human HCT-15 cells assessed as cell growth at 0.01 uM incubated for 48 hrs by sulforhodamine B assay relative to control; settings: read-out: Activity
U-251 = test: Growth inhibition of human U-251 cells assessed as cell growth at 0.01 uM incubated for 48 hrs by sulforhodamine B assay relative to control; settings: read-out: Activity
LOX IMVI [2] = test: Growth inhibition of human LOX IMVI cells assessed as cell growth at 0.01 uM incubated for 48 hrs by sulforhodamine B assay relative to control; settings: read-out: Activity
M14 = test: Growth inhibition of human M14 cells assessed as cell growth at 0.01 uM incubated for 48 hrs by sulforhodamine B assay relative to control; settings: read-out: Activity
NCI-H322M = test: Growth inhibition of human NCI-H322M cells assessed as cell growth at 0.1 uM incubated for 48 hrs by sulforhodamine B assay relative to control; settings: read-out: Activity
KM12 [3] = test: Growth inhibition of human KM12 cells assessed as cell growth at 0.1 uM incubated for 48 hrs by sulforhodamine B assay relative to control; settings: read-out: Activity
SF-539 = test: Growth inhibition of human SF-539 cells assessed as cell growth at 0.1 uM incubated for 48 hrs by sulforhodamine B assay relative to control; settings: read-out: Activity
OVCAR-4 = test: Growth inhibition of human OVCAR-4 cells assessed as cell growth at 0.1 uM incubated for 48 hrs by sulforhodamine B assay relative to control; settings: read-out: Activity
786-0 = test: Growth inhibition of human 786-0 cells assessed as cell growth at 0.1 uM incubated for 48 hrs by sulforhodamine B assay relative to control; settings: read-out: Activity; method in brief: as §1
CAKI-1 = test: Growth inhibition of human CAKI-1 cells assessed as cell growth at 0.1 uM incubated for 48 hrs by sulforhodamine B assay relative to control; settings: read-out: Activity; method in brief: as §1
DU-145 = test: Growth inhibition of human DU-145 cells assessed as cell growth at 0.1 uM incubated for 48 hrs by sulforhodamine B assay relative to control; settings: read-out: Activity; method in brief: as §1
SR = test: Growth inhibition of human SR cells assessed as cell growth at 1 uM incubated for 48 hrs by sulforhodamine B assay relative to control; settings: read-out: Activity
A549 = test: Growth inhibition of human A549/ATCC cells assessed as cell growth at 1 uM incubated for 48 hrs by sulforhodamine B assay relative to control; settings: read-out: Activity; method in brief: as §1
HCT-116 = test: Growth inhibition of human HCT-116 cells assessed as cell growth at 1 uM incubated for 48 hrs by sulforhodamine B assay relative to control; settings: read-out: Activity
KM12 [4] = test: Growth inhibition of human KM12 cells assessed as cell growth at 1 uM incubated for 48 hrs by sulforhodamine B assay relative to control; settings: read-out: Activity
SK-MEL-28 [5] = test: Growth inhibition of human SK-MEL-28 cells assessed as cell growth at 1 uM incubated for 48 hrs by sulforhodamine B assay relative to control; settings: read-out: Activity
OVCAR-3 = test: Growth inhibition of human OVCAR-3 cells assessed as cell growth at 1 uM incubated for 48 hrs by sulforhodamine B assay relative to control; settings: read-out: Activity
OVCAR-8 = test: Growth inhibition of human OVCAR-8 cells assessed as cell growth at 1 uM incubated for 48 hrs by sulforhodamine B assay relative to control; settings: read-out: Activity
MDA-MB-231 = test: Growth inhibition of human MDA-MB-231 cells assessed as cell growth at 1 uM incubated for 48 hrs by sulforhodamine B assay relative to control; settings: read-out: Activity
MDA-MB-468 = test: Growth inhibition of human MDA-MB-468 cells assessed as cell growth at 1 uM incubated for 48 hrs by sulforhodamine B assay relative to control; settings: read-out: Activity
HOP-92 = test: Growth inhibition of human HOP-92 cells assessed as cell growth at 100 uM incubated for 48 hrs by sulforhodamine B assay relative to control; settings: read-out: Activity
NCI-H23 = test: Growth inhibition of human NCI-H23 cells assessed as cell growth at 100 uM incubated for 48 hrs by sulforhodamine B assay relative to control; settings: read-out: Activity
HCT-15 [6] = test: Growth inhibition of human HCT-15 cells assessed as cell growth at 100 uM incubated for 48 hrs by sulforhodamine B assay relative to control; settings: read-out: Activity
SW-620 = test: Growth inhibition of human SW-620 cells assessed as cell growth at 100 uM incubated for 48 hrs by sulforhodamine B assay relative to control; settings: read-out: Activity
SF-268 = test: Growth inhibition of human SF-268 cells assessed as cell growth at 100 uM incubated for 48 hrs by sulforhodamine B assay relative to control; settings: read-out: Activity
LOX IMVI [7] = test: Growth inhibition of human LOX IMVI cells assessed as cell growth at 100 uM incubated for 48 hrs by sulforhodamine B assay relative to control; settings: read-out: Activity
LOX IMVI [8] = test: Growth inhibition of human LOX IMVI cells incubated for 48 hrs by sulforhodamine B assay
Method in brief: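 NCI60 panel at the NCI Developmental Therapeutics Program. Only compounds active in the 10 µM screen went to dose-response testing. GI50, the concentration giving 50% of maximal inhibition of proliferation, and TGI, the concentration giving total growth inhibition, were derived from the dose-response curves.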

SK-MEL-28 [9] = test: Growth inhibition of human SK-MEL-28 cells incubated for 48 hrs by sulforhodamine B assay
Method in brief: (§2)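 NCI DTP 60-line human tumour panel. Dose-response curves were run only for ligands active in the initial 10 µM screen. GI50 (concentration giving 50% of maximal inhibition of proliferation) and TGI (concentration giving total growth inhibition) were derived from these curves.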

SK-MEL-5 = test: Growth inhibition of human SK-MEL-5 cells incubated for 48 hrs by sulforhodamine B assay; method in brief: as §2
OVCAR-5 = test: Growth inhibition of human OVCAR-5 cells incubated for 48 hrs by sulforhodamine B assay; settings: for CC50: read-out: LC50 (the source's name); method in brief: as §2
TK-10 = test: Growth inhibition of human TK-10 cells assessed as cell growth at 0.1 uM incubated for 48 hrs by sulforhodamine B assay relative to control; settings: read-out: Activity
SK-OV-3 = test: Growth inhibition of human SK-OV-3 cells assessed as cell growth at 1 uM incubated for 48 hrs by sulforhodamine B assay relative to control; settings: read-out: Activity
SK-MEL-2 [10] = test: Growth inhibition of human SK-MEL-2 cells assessed as cell growth at 100 uM incubated for 48 hrs by sulforhodamine B assay relative to control; settings: read-out: Activity
SK-MEL-2 [11] = test: Growth inhibition of human SK-MEL-2 cells incubated for 48 hrs by sulforhodamine B assay; method in brief: as §2

CCc1cccc(C)c1NC(=O)c1sc2nc3c(cc2c1N)C(=O)CCC3
growth at 0.01 µM (HCC 2998): 99%
growth at 0.01 µM (HCT-15 [1]): 93%
growth at 0.01 µM (U-251): 94%
growth at 0.01 µM (LOX IMVI [2]): 95%
growth at 0.01 µM (M14): 96%
growth at 0.1 µM (NCI-H322M): 91%
growth at 0.1 µM (KM12 [3]): 92%
growth at 0.1 µM (SF-539): 89%
growth at 0.1 µM (OVCAR-4): 91%
growth at 0.1 µM (786-0): 89%
growth at 0.1 µM (CAKI-1): 91%
growth at 0.1 µM (DU-145): 102%
growth at 1 µM (SR): 17%
growth at 1 µM (A549): 37%
growth at 1 µM (HCT-116): 28%
growth at 1 µM (KM12 [4]): 24%
growth at 1 µM (SK-MEL-28 [5]): 48%
growth at 1 µM (OVCAR-3): 10%
growth at 1 µM (OVCAR-8): 62%
growth at 1 µM (MDA-MB-231): 51%
growth at 1 µM (MDA-MB-468): -8%
growth at 100 µM (HOP-92): -7%
growth at 100 µM (NCI-H23): 14%
growth at 100 µM (HCT-15 [6]): 7%
growth at 100 µM (SW-620): 14%
growth at 100 µM (SF-268): 5%
growth at 100 µM (LOX IMVI [7]): 8%
GI50 (LOX IMVI [8]): 0.724 µM
LC50 (LOX IMVI [8]): > 100 µM
TGI (LOX IMVI [8]): > 100 µM
GI50 (SK-MEL-28 [9]): 0.133 µM
LC50 (SK-MEL-28 [9]): > 100 µM
TGI (SK-MEL-28 [9]): > 100 µM
GI50 (SK-MEL-5): 0.294 µM
LC50 (SK-MEL-5): 39 µM
TGI (SK-MEL-5): 151 µM
GI50 (OVCAR-5): 2.6 µM
TGI (OVCAR-5): > 100 µM
CC50 (OVCAR-5): > 100 µM

CCc1ccccc1NC(=O)c1sc2nc3c(cc2c1N)C(=O)CCC3
growth at 0.01 µM (HCC 2998): 100%
growth at 0.01 µM (HCT-15 [1]): 93%
growth at 0.01 µM (U-251): 96%
growth at 0.01 µM (LOX IMVI [2]): 97%
growth at 0.01 µM (M14): 90%
growth at 0.1 µM (NCI-H322M): 99%
growth at 0.1 µM (KM12 [3]): 92%
growth at 0.1 µM (SF-539): 93%
growth at 0.1 µM (OVCAR-4): 88%
growth at 0.1 µM (786-0): 89%
growth at 0.1 µM (CAKI-1): 90%
growth at 0.1 µM (TK-10): 97%
growth at 0.1 µM (DU-145): 103%
growth at 1 µM (SR): 20%
growth at 1 µM (A549): 39%
growth at 1 µM (HCT-116): 27%
growth at 1 µM (KM12 [4]): 21%
growth at 1 µM (SK-MEL-28 [5]): 49%
growth at 1 µM (OVCAR-3): 12%
growth at 1 µM (OVCAR-8): 60%
growth at 1 µM (SK-OV-3): 30%
growth at 1 µM (MDA-MB-231): 52%
growth at 1 µM (MDA-MB-468): -4%
growth at 100 µM (HOP-92): -6%
growth at 100 µM (HCT-15 [6]): 19%
growth at 100 µM (SW-620): 12%
growth at 100 µM (SF-268): 12%
growth at 100 µM (LOX IMVI [7]): 24%
growth at 100 µM (SK-MEL-2 [10]): 7%
GI50 (LOX IMVI [8]): 0.645 µM
LC50 (LOX IMVI [8]): > 100 µM
TGI (LOX IMVI [8]): > 100 µM
LC50 (SK-MEL-2 [11]): > 100 µM
TGI (SK-MEL-2 [11]): > 100 µM
GI50 (SK-MEL-28 [9]): 0.001 µM
LC50 (SK-MEL-28 [9]): > 100 µM
TGI (SK-MEL-28 [9]): > 100 µM
GI50 (SK-MEL-5): 0.282 µM
LC50 (SK-MEL-5): > 100 µM
TGI (SK-MEL-5): > 100 µM
GI50 (OVCAR-5): 0.0392 µM
TGI (OVCAR-5): > 100 µM
CC50 (OVCAR-5): > 100 µM

Cc1ccc(NC(=O)c2sc3nc4c(cc3c2N)C(=O)CCC4)cc1C
growth at 0.01 µM (HCC 2998): 99%
growth at 0.01 µM (HCT-15 [1]): 95%
growth at 0.01 µM (U-251): 98%
growth at 0.01 µM (LOX IMVI [2]): 97%
growth at 0.01 µM (M14): 96%
growth at 0.1 µM (NCI-H322M): 94%
growth at 0.1 µM (KM12 [3]): 96%
growth at 0.1 µM (SF-539): 90%
growth at 0.1 µM (OVCAR-4): 82%
growth at 0.1 µM (786-0): 88%
growth at 0.1 µM (CAKI-1): 91%
growth at 0.1 µM (TK-10): 85%
growth at 0.1 µM (DU-145): 101%
growth at 1 µM (SR): 25%
growth at 1 µM (A549): 40%
growth at 1 µM (HCT-116): 33%
growth at 1 µM (KM12 [4]): 24%
growth at 1 µM (SK-MEL-28 [5]): 51%
growth at 1 µM (OVCAR-3): 3%
growth at 1 µM (OVCAR-8): 68%
growth at 1 µM (SK-OV-3): 29%
growth at 1 µM (MDA-MB-231): 56%
growth at 1 µM (MDA-MB-468): -9%
growth at 100 µM (HOP-92): 2%
growth at 100 µM (HCT-15 [6]): 7%
growth at 100 µM (SW-620): 18%
growth at 100 µM (SF-268): 14%
growth at 100 µM (LOX IMVI [7]): 20%
growth at 100 µM (SK-MEL-2 [10]): 18%
GI50 (LOX IMVI [8]): 0.716 µM
LC50 (LOX IMVI [8]): > 100 µM
TGI (LOX IMVI [8]): > 100 µM
GI50 (SK-MEL-2 [11]): 0.463 µM
LC50 (SK-MEL-2 [11]): > 100 µM
TGI (SK-MEL-2 [11]): > 100 µM
GI50 (SK-MEL-28 [9]): 1.51 µM
LC50 (SK-MEL-28 [9]): > 100 µM
TGI (SK-MEL-28 [9]): > 100 µM
GI50 (SK-MEL-5): 0.376 µM
LC50 (SK-MEL-5): ≥ 100 µM
TGI (SK-MEL-5): 16.4 µM
GI50 (OVCAR-5): 2.29 µM
TGI (OVCAR-5): > 100 µM
CC50 (OVCAR-5): > 100 µM
